Bioassay records (PubChem BioAssay)
This is one part of a sample in which hits are shown more often than they occur.
H69AR inhibit: growth inhibitors of human H69AR lung tumor cells. H69AR lung tumor viability, ATP luminescence, 72 h; hits give low values. viability, % at 10 µM. 6% of 85,000 active;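 active = viability at or below 40%; inactive = viability above 40%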;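 note: multidrug resistant small cell line overexpressing MRP-1 efflux transporter; 100% = mean luminescence of untreated control wells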
HCT116 PTEN-null: growth suppressors of cells with PTEN tumor suppressor deletion. AID 827. viability, % at 10 µM. 1.2% of 140,000 active. HCT116 PTEN-null viability, CellTiter-Glo, 60 h; hits give low values;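 active = viability at or below a set limit, 4 SD under the median of all tested compounds, cut at about 3.7% in these data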;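 note: PTEN knockout HCT116 line with beta catenin targeted HCT116 as companion control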
HUVEC inhibit: blocks proliferation of human endothelial cells | viability, % at 10 µM (by protocol) | 1.1% of 86,000 active | HUVEC proliferation, CellTiter-Glo luminescence, 72 h; hits give low values;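 active = viability at or below 30%; inactive = viability above 30%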;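 note: 100% = median luminescence of DMSO-only cell control wells on each plate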
Fibroblast inh: blocks proliferation of human lung fibroblasts; LL 47 human lung fibroblast viability, ATP luminescence; hits give low values; viability, % at 10 µM; 1.1% of 85,000 active; AID 719;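 active = viability at or below 50% in the single dose screen; inactive = viability above 50%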;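 note: compound exposure lasted 72 h before the ATP readout; 100% = median luminescence of untreated cell-only wells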
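Test system: LL 47 human lung fibroblasts; Quantity: 1,150 cells/well; Buffer or medium: IMEM plus 15% FBS; Dosing: tenfold compound dosing solution, DMSO at 0.1%; Timing: overnight cell rest, 72 h compound treatment at 37 °C; Detection: ATP-based CellTiter-Glo luminescent readout; Read-out basis: viability percentage against median untreated-cell control; Controls: cell-only wells, no compound.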
bCat KO growth: beta-catenin-lacking colon tumor cell growth suppression. HCT116 beta-catenin knockout viability, CellTiter-Glo, 60 h; hits give low values. viability, % at 10 µM. 1.5% of 140,000 active. AID 818;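 active = viability at or under a set limit, the compound median less 4 SD, cut at about 6% in these data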;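 note: 0% = Hyamine 1622 control at 20 µM and 100% = untreated cell control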
An asterisk follows results filed as active; nt = not tested or not shown.

SMILES | H69AR inhibit | HCT116 PTEN-null | HUVEC inhibit | Fibroblast inh | bCat KO growth
CCN(CC)c1ccc(N=Cc2c(O)n(Cc3ccccc3)c(=O)[nH]c2=O)cc1 | 17* | 97 | 70 | 74 | 86
Cc1c(C=O)c2ccccc2n1Cc1ccc([N+](=O)[O-])cc1 | nt | 72 | nt | nt | 90
OC12ONC(c3ccccn3)C1N1CCC2CC1 (configuration not stated) | nt | 56 | nt | nt | 55
CCCCn1c(O)c(C(C)=NC(C)c2ccccc2)c(=O)[nH]c1=O (configuration not stated) | 28* | 97 | 85 | 108 | 98
O=C(c1ccc2c(c1)ncn2C1CCCCCC1)N1CCC2(CC1)OCCO2 | 28* | 42 | 97 | 95 | 42
CCCCn1c(O)c(C(CC)=Nc2ccc(OC)cc2OC)c(=O)[nH]c1=O | 34* | 86 | 78 | 94 | 87
Nc1ccncc1 | nt | 102 | nt | nt | 97
O=[N+]([O-])c1ccc(C2C3C(c4ccccc4)=NC4(CCCC4)N32)cc1 (configuration not stated) | nt | 77 | nt | nt | 80
Cc1cccc(-n2c(CN3C(=O)c4ccccc4C3=O)nc3ccccc3c2=O)n1 | 92 | nt | 106 | 105 | nt
CCOC(=O)c1c(-n2c(C)cc(C=C3C(=O)NC(=S)NC3=O)c2C)sc2c1CCCC2 | nt | 5 | nt | nt | 3.8*
CCc1nc2ccccc2c(=O)n1-c1ccc2ccccc2c1 | 31* | 95 | 81 | 91 | 87
Cc1cc(C)[n+](C2C3CC4CC(C3)CC2C4)o1 (configuration not stated) | nt | 97 | nt | nt | 95
CN1CCC(O)(c2ccccc2)C(C(=O)c2ccccc2)C1 (configuration not stated) | 83 | 23 | 90 | 85 | 5.3*
CCCCCCCSc1cc(OC)c(CCNC)cc1OC | nt | 1.6* | nt | nt | 1.5*
Cc1cccn2c(=O)c3cc(C(=O)N4CCC5(CC4)OCCO5)n(C)c3nc12 | 20* | 13 | 56 | 57 | 14
O=c1[nH]c(=O)n(C2CCCCCC2)c(O)c1C=NC1CCN(Cc2ccccc2)CC1 | 35* | 73 | 103 | 95 | 93
CCN(CC)c1ccc(N=Cc2c(O)n(-c3ccccc3C)c(=O)[nH]c2=O)cc1 | 55 | 66 | 83 | 93 | 64
CCCCn1c(O)c(C(C)=NCCc2ccccc2)c(=O)[nH]c1=O | 86 | 98 | 100 | 100 | 93
CC(C)=CCC12CN3CCN(CC(C3)C1=O)C2 | 108 | 97 | 104 | 107 | 98
Cc1nc2cc(C(=O)N3CCC4(CC3)OCCO4)ccc2n1-c1cccc(F)c1 | 88 | 95 | 100 | 99 | 98
CN(C)C=C1C(=O)N(C2CCCCC2)C(=O)N(C2CCCCC2)C1=O | 31* | 91 | 67 | 95 | 88
CCCCCn1c(N)c(C(=O)NCc2cccs2)c2nc3ccccc3nc21 | 32* | 20 | 82 | 86 | 27
CN(CC(=O)Nc1ccccc1-c1ccccc1)C1CCCCC1 | 69 | 75 | 97 | 87 | 72
CCCCN1C(=N)C(CC)(CC)C(=O)NC1=O | nt | 104 | nt | nt | 92
S=C1NCCN1 | 93 | 101 | 98 | 99 | 94
SMILES | H69AR inhibit | HCT116 PTEN-null | HUVEC inhibit | Fibroblast inh | bCat KO growth
CCCCn1c(O)c(C(CC)=NC(C)c2ccccc2)c(=O)[nH]c1=O (configuration not stated) | 17* | 45 | 75 | 99 | 46
N#Cc1cc2c(nc1SCC(=O)Nc1cc(Cl)ccc1Cl)C1CCN2CC1 | 1.8* | 0.7* | 5.5* | 7.1* | 1.1*
CCOc1ccc(-n2c(O)c(C=NCCN3CCNCC3)c(=O)[nH]c2=O)cc1 | 98 | 94 | 107 | 101 | 100
CCOc1cccc(OCC)c2c(C)[n+](CC3CCCO3)c(C)c1-2 (configuration not stated) | 32* | 108 | 95 | 104 | 96
OCC12COC3c4ccccc4C(OC1)N32 (configuration not stated) | 95 | 115 | 104 | 98 | 92
O=S(=O)(c1ccccc1)N1CC1c1ccccc1 (configuration not stated) | nt | 80 | nt | nt | 89
C=CCn1c(O)c(C(C)=Nc2ccc(N(CC)CC)cc2)c(=O)[nH]c1=O | 20* | 28 | 70 | 66 | 36
Cc1cccn2c(=O)c3c(nc12)N1CCC(Cc2ccccc2)CC1C1(C3)C(=O)N(C)C(=O)N(C)C1=O (configuration not stated) | 29* | 70 | 74 | 103 | 68
C[C@H]1CCCC(=O)CCC/C=C/c2cc(O)cc(O)c2C(=O)O1 | 36* | 66 | 52 | 106 | 65
CCOC(=O)/C(CCCN(CC)CC)=N\O | 101 | 97 | 103 | 100 | 97
O=P(NS(=O)(=O)c1ccc(Br)cc1)(Oc1ccccc1)Oc1ccccc1 | 106 | 109 | 88 | 95 | 92
CCOCCCN=Cc1c(O)n(Cc2ccccc2)c(=O)[nH]c1=O | 95 | 99 | 97 | 89 | 106
C[C@@H]1O[C@@H](O[C@H]2C[C@@H](O)[C@]3(CO)[C@H]4[C@H](O)C[C@]5(C)[C@@H](C6COC(=O)C6)CC[C@]5(O)[C@@H]4CC[C@]3(O)C2)[C@H](O)[C@H](O)[C@H]1O (some centres not stated) | nt | 5 | nt | nt | 4.6*
CCOc1ccc(-n2c(O)c(C=Nc3ccc(N(CC)CC)cc3)c(=O)[nH]c2=O)cc1 | 54 | 73 | 90 | 103 | 71
C=CCn1c(O)c(C(C)=Nc2cc(OC)ccc2OC)c(=O)[nH]c1=O | 97 | 88 | 106 | 102 | 108
CCCCn1c(N)c(C(=O)NCc2cccs2)c2nc3ccccc3nc21 | 35* | 16 | 71 | 71 | 18
COc1cccc(OC)c1C1=NCC(=O)Nc2c1oc1ccc(Br)cc21 | 34* | 16 | 46 | 60 | 15
C=CCn1c(O)c(C=NCCCOc2ccc(CC)cc2)c(=O)[nH]c1=S | 31* | 70 | 49 | 83 | 69
ClC1=CCC2CN(CCN3CCCCC3)CC2C1 (configuration not stated) | 85 | nt | 92 | 92 | nt
N=C1c2ccccc2CN1NC(=O)c1ccc(Br)cc1 | nt | 89 | nt | nt | 91
CCCCC1(CCCC)C(=O)NC(=Nc2cccc(C)c2)NC1=O | 7.8* | 12 | 59 | 52 | 32
CCOc1ccccc1-n1c(O)c(C=Nc2ccc(N(CC)CC)cc2)c(=O)[nH]c1=O | 19* | 53 | 65 | 71 | 44
CCCOC(=O)c1c(N)n(Cc2cccs2)c2nc3ccccc3nc12 | 41 | 83 | 75 | 96 | 75
Cc1oc(C(=O)Nc2ccc(O)cc2)cc1COc1ccccc1 | 29* | 94 | 63 | 104 | 91
Nc1c(C(=O)NCCCc2ccccc2)c2nc3ccccc3nc2n1Cc1cccs1 | 61 | 1.9* | 53 | 88 | 2.9*
CCN1/C(=C\C=C\C2=[N+](CC)c3ccccc3C2(C)C)C(C)(C)c2ccccc21 | 0.2* | 1.1* | 22* | 8.7* | 1.1*
